KLF5 inhibitor: kruppel-like factor 5 inhibition; inhibition, % at 5 µM; DLD-1 KLF5 promoter-luciferase reporter, luminescence; actives 0.23% (n = 290,000);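 active = inhibition above a per-plate limit of that plate's mean compound inhibition plus 3 SD, cut at about 60% in these data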;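 also: 0% = DMSO wells and 100% = LY294002 at 200 µM; higher means less KLF5 promoter-driven luciferase light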
HIF activator: HIF pathway transcriptional activation. activation, % at 7.5 µM (by protocol). actives 0.32% (n = 300,000). U2OS HRE-luciferase reporter, luminescence; normalized: DMSO 0%, desferrioxamine 100%;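 active = mean activation of at least 10% of the iron chelator positive control signal, with at least half of replicates also reaching 10%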
T cruzi repl: T. cruzi replication inhibition. T. cruzi beta-gal in NIH3T3, luminescence, 90 h. AID 1885. inhibition, % (test concentration not listed). actives 1.4% (n = 300,000);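 active = mean inhibition across valid replicates above about 55%, limit read from the data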;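 also: signal also drops with host cell toxicity which is not excluded here; 0% = plate median of DMSO wells and 100% = zero luminescence signal; higher percent means less beta-gal luminescence so fewer parasites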
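System: Mouse NIH/3T3 fibroblasts infected with β-gal-expressing T. cruzi Tulahuen C4 | Quantity: NIH/3T3 cells, 5,000 per well | Reagent: 5000 reporter trypomastigotes per well | Dosing: Compound pinned at 50 nL/well, DMSO | Schedule: 3 h host attachment, then at least 90 h co-culture | Detection: GalScreen luminescence, 60 min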
Beta apoptosis: blocks beta cell apoptosis; INS-1E cytokine-induced death, ATP luminescence, 48 h; percent of positive-control rescue, neutral wells zero; protection from apoptosis, % (concentration not given with the values); actives 0.8% (n = 300,000);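 active = Every replicate reaches about 75%, or at least half do and their mean reaches it too, limit read from the data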;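 also: 0% = cytokine-treated negative control wells and 100% = positive control rescue; higher means more ATP so stronger rescue from cytokine killing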
A1 inh: inhibitors of the anti-apoptotic protein A1, read as caspase activation. MEF A1-2A-BIM cells, Caspase-Glo 3/7 luminescence, 3 h; percent of clofoctol response, vehicle zero. AID 2462. actives 0.066% (n = 330,000). caspase activation, % (no concentration beside the values);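 active = over half of replicate activation scores above 10%, or exactly half above 10 with the replicate mean above 10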
* = called active by the depositor; ? = inconclusive; nt = no result given. Only some compounds are listed: those with a hit (about 2.3% of all), similar ones and a draw of the others.

SMILES | KLF5 inhibitor | HIF activator | T cruzi repl | Beta apoptosis | A1 inh
CC1CCCCN1c1nc(-c2ccncc2)nc2ccccc12 (stereo unspecified) | -2 | 1 | 60* | -8 | 0
CC(Sc1nc2ccccc2c(=O)n1CC1CCCO1)C(=O)Nc1ccc(S(N)(=O)=O)cc1 (stereo unspecified) | nt | 0 | 0 | nt | 0
O=C(NNC(=S)NC(=O)c1ccccc1Cl)c1cccc([N+](=O)[O-])c1 | -8 | 0 | -3 | 3 | -1
CCOc1ccc(NC(=O)CC2C(=O)N(C)C(=S)N2Cc2ccco2)cc1 (stereo unspecified) | -17 | 0 | -26 | -7 | -1
COc1ccc(OC)c(/C=N/NC(=O)c2[nH]ncc2Br)c1 | -94 | 1 | -14 | 0 | -1
COC(=O)c1sccc1NC(=O)c1c(F)c(F)c(F)c(F)c1F | nt | 2 | -14 | -2 | -1
Cc1ccc(Nc2c(-c3ccccn3)nc3ccc(C)cn23)cc1 | 6 | 122* | 45 | 97* | 0
OC1c2cc(Br)ccc2N=C2CCCN21 (stereo unspecified) | -21 | 1 | 55* | 15 | 1
Cc1nn2c(N3CCN(C)CC3)cc(C(C)(C)C)nc2c1-c1ccccc1 | -2 | -1 | 67* | 0 | 0
COc1ccc(-c2cc(C(F)(F)F)n3ncc(C(=O)N4CCc5ccccc5C4)c3n2)cc1 | -10 | -1 | 63* | 9 | 0
CC1=C(C(=O)OC2CCCCC2)C(c2ccccc2Br)NC(=O)N1 (stereo unspecified) | -7 | 1 | -7 | -4 | 0
CCOc1ncccc1C(=O)Nc1cc2c(cc1Br)OCCO2 | nt | nt | nt | 2 | -1
COc1cc(CCN2C(=O)c3cccc4cccc(c34)C2=O)c(S(=O)(=O)N2CCCCCC2)cc1OC | -13 | -1 | 58* | 25 | 0
COc1ccc(NC(=O)c2ccc(C)o2)c([N+](=O)[O-])c1 | -14 | 2 | -6 | -1 | -5
CCN(Cc1nc(-c2ccc(C)cc2)no1)C(=O)c1ccco1 | -57 | -1 | 11 | -2 | 1
CCC(c1nnnn1C(C)(C)C)N(Cc1cccs1)Cc1cc2cc(C)c(C)cc2n2nnnc12 (stereo unspecified) | -7 | 0 | 56* | -5 | 0
O=C(CCN1C(=O)[C@@H]2Cc3ccccc3CN2C1=O)NCc1ccc(Cl)cc1 | -14 | 0 | 5 | -1 | 1
O=C(Nc1cccc(N2C(=O)C=CC2=O)c1)c1cccs1 | nt | 0 | 61* | 14 | 1
COc1ccc(N(C)S(=O)(=O)c2cccc(C(=O)OCC(=O)N(C)c3ccccc3)c2)cc1 | nt | nt | nt | -1 | -1
CC(OC(=O)c1ccc(-c2ccc(O)cc2)cc1)C(=O)NC1CCCCC1C (stereo unspecified) | nt | 1 | 0 | 6 | -1
c1ccc(-c2nc(-c3cccs3)[nH]c2-c2ccccc2)cc1 | -13 | 0 | 26 | 13 | 0
CCOC(=O)N1CCN(S(=O)(=O)c2ccc(C(=O)NNc3nc4c(C)cc(C)cc4s3)cc2)CC1 | 9 | ? | 40 | 97* | 0
O=C(O)c1ccccc1C(=O)Nc1cccc([N+](=O)[O-])c1 | -19 | 0 | -6 | nt | 1
COc1nc(Cl)cn(-c2ccc(C)cc2)c1=O | 2 | -1 | -7 | -3 | -1
CCOC(=O)N1CCN(S(=O)(=O)c2ccc(C(=O)NNc3nc4cc(C)cc(C)c4s3)cc2)CC1 | 11 | 3 | 49 | 84* | 0
SMILES | KLF5 inhibitor | HIF activator | T cruzi repl | Beta apoptosis | A1 inh
N#CC1=C(SCC(=O)NC2CC2)NC(=O)C(C#N)C12CCCCC2 (stereo unspecified) | -38 | 0 | 2 | -5 | 0
CCOc1cc(/C=C2/C(=N)N3C=CSC3=NC2=O)ccc1OCCCOc1ccccc1C | -1 | 0 | 19 | nt | 41*
O=C(Nc1ccc(Nc2ccccc2)cc1)C(Cl)(Cl)Cl | -26 | 0 | 26 | 3 | 0
Cc1oc(/N=C/c2ccccc2)c(C#N)c1C | -12 | 1 | -13 | 165* | 1
CC(C)NCC(O)COCCOc1ccc(Br)cc1 (stereo unspecified) | -10 | 0 | 63* | nt | 1
CCC(C)(C)n1nnnc1C(c1cccc(C#N)c1)N1CCN(c2cc(C)ccc2C)CC1 (stereo unspecified) | nt | -62 | 61* | 12 | 0
CCCCN1C(=O)Cc2c1nc(N)c1c(N)nc(N(CCC)CCC)c(C#N)c21 | -12 | 0 | 74* | 40 | 0
